# Data as given in ChEMBL document CHEMBL3259538, “Identification of the stereochemical requirements in the 4-aryl-2-cycloalkylidenhydrazinylthiazole scaffold for the design of selective human monoamine oxidase B inhibitors” (Bioorg Med Chem, 2014).
# Key:
# [1] = target: T1, Amine oxidase [flavin-containing] A (Homo sapiens, UniProt P21397); assay: Inhibition of human recombinant MAO-A expressed in baculovirus-infected BTI-TN-5B1-4 cell microsomes assessed as decrease in H2O2 production using p-tyramine as substrate preincubated for 15 mins by Amplex Red reagent based fluorimetric method
# T1 sequence (P21397 whole entry): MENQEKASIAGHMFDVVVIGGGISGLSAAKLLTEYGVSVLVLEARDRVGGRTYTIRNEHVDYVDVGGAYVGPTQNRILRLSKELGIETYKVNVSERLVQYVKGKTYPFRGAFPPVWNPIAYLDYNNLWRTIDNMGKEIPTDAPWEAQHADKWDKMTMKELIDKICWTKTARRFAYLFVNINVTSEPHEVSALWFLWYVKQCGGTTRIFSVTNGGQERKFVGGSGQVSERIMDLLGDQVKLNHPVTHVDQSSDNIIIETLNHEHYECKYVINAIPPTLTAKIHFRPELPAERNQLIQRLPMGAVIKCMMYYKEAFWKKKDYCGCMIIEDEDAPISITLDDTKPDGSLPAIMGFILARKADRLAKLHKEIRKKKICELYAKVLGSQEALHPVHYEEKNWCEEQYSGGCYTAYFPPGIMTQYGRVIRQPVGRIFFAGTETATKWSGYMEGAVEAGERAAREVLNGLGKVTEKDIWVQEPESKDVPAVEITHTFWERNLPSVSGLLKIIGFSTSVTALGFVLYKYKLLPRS
# [2] = target: T2, Amine oxidase [flavin-containing] B (Homo sapiens, UniProt P27338); assay: biochemical; format: cell-based, BTI-TN-5B1-4
# T2 sequence (P27338 whole entry): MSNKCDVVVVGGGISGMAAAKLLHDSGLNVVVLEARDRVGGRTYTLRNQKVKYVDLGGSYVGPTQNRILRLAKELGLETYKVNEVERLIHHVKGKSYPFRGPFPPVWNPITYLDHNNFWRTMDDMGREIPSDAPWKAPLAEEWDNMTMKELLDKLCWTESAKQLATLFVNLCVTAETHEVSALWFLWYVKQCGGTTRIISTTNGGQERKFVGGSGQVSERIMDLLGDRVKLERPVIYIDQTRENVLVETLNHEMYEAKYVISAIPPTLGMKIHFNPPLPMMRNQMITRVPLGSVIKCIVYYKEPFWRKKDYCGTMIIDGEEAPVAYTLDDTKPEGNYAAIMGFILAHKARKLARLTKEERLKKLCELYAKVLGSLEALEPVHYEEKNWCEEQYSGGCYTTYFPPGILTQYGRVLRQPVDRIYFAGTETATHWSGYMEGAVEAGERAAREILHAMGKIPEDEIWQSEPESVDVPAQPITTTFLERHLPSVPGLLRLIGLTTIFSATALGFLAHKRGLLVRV
# [3] = tested on: BTI-TN-5B1-4; assay: Selectivity index, ratio of IC50 for human recombinant MAO-A expressed in baculovirus-infected BTI-TN-5B1-4 cell microsomes to IC50 for human recombinant MAO-B expressed in baculovirus-infected BTI-TN-5B1-4 cell microsomes
# [4] = target: T2, Amine oxidase [flavin-containing] B; assay: Inhibition of human recombinant MAO-B expressed in baculovirus-infected BTI-TN-5B1-4 cell microsomes assessed as decrease in H2O2 production using p-tyramine as substrate at 1 mM preincubated for 15 mins by Amplex Red reagent based fluorimetric method; conditions: bti-tn-5b1-4, 1000 µM
# In short: (§1)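 Microsomal enzyme in 0.05 M sodium phosphate, pH 7.4. The enzyme amount was adjusted so that controls oxidize 165 pmol p-tyramine/min. Drug and enzyme were preincubated for 15 min at 37 °C. Final 200 µM Amplex Red and 1 U/mL HRP were then added. Resorufin fluorescence (ex 545/em 590 nm) was read linearly over 15 min at 37 °C. Background without enzyme was subtracted, and drug interference was checked with Amplex Red alone.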
# [5] = target: T1, Amine oxidase [flavin-containing] A; assay: Inhibition of human recombinant MAO-A expressed in baculovirus-infected BTI-TN-5B1-4 cell microsomes assessed as decrease in H2O2 production using p-tyramine as substrate at 100 uM preincubated for 15 mins by Amplex Red reagent based fluorimetric method; conditions: bti-tn-5b1-4, 100 µM; in short: as §1
Compound,IC50 [1],IC50 [2],inhibition (INH) [4],inhibition (INH) [5],Ratio IC50 [3]
CC1CC/C(=N\Nc2nc(-c3ccc(C#N)cc3)cs2)C1 (mixture of isomers),11.1 µM,227 nM,–,–,49
O=C(NCCN1CCOCC1)c1ccc(Cl)cc1 [MOCLOBEMIDE],–,–,Not Active,–,–
C[C@@H]1CCC(=NNc2nc(-c3ccc(F)cc3F)cs2)C1,15.5 µM,5.32 nM,–,–,2920
CC1CCC/C1=N\Nc1nc(-c2ccc([N+](=O)[O-])cc2)cs1 (mixture of isomers),19.2 µM,8.31 nM,–,–,2310
CC1CC/C(=N\Nc2nc(-c3ccc([N+](=O)[O-])cc3)cs2)C1 (mixture of isomers),–,376 nM,–,Not Active,> 266

# Now from value to molecule, other results behind:
IC50 [1],IC50 [2],inhibition (INH) [4],inhibition (INH) [5],Compound,Ratio IC50 [3]
13.8 µM,2.91 nM,–,–,C[C@@H]1CC/C(=N/Nc2nc(-c3ccc(F)cc3F)cs2)C1,4740
–,–,–,Not Active,O=C1Nc2ccccc2C1=O [ISATIN],–
13.1 µM,5.06 nM,–,–,C[C@@H]1CC/C(=N\Nc2nc(-c3ccc(F)cc3F)cs2)C1,2580
16.9 µM,9.34 nM,–,–,CC1CC/C(=N\Nc2nc(-c3ccc(F)cc3F)cs2)C1 (mixture of isomers),1810
